Source: article PMC4364164 (International Journal of Nanomedicine, 2015)

Legend:
SH-SY5Y cells [1] = test: Cellular uptake by fluorescence microscopy, SH-SY5Y; assay type: cell-based, human; details: 1 or 5 μM (Figure 2: 5 μM), 2 hours, NBD fluorescence, fixed cells
Summary of the method: (§1)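 NBD-labelled peptide (N-terminal) in PBS. Cells grown in DMEM with 10% FBS, 2 mM L-glutamine, penicillin and streptomycin at 37°C in 5% CO2. Seeded at 60,000/well on four-well chamber slides, then exposed to 1 or 5 μM for 2 h. Fixed in ice-cold methanol for 10 min and mounted in glycerol/PBS 1:1. Imaged on NBD (λem 515 nm) and DAPI (λex 350/λem 461 nm) channels.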

blood–brain barrier = test: Immunofluorescence analysis of brain sections; assay type: in vivo; details: rat, intravenous 40 μg/100 g, 3.5 hours
Summary of the method: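 Same rats dosed iv at 40 μg/100 g, sampled at 3.5 h. Brains Bouin-fixed and paraffin-embedded; sections dewaxed, citrate (pH 6.0) microwave unmasking at 96°C. Stained with anti-BBB SMI-71, anti-GFAP or anti-tubulin III and 594-nm secondaries; imaged at 488/515 and 594/618 nm. Deconvolved, nMDP colocalisation. Outside/inside-vessel fluorescence per ROI area over ten sections, n=3 per group; two-tailed unpaired t-test.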

U-87 MG cells [2] = test: Maximal oxidative capacity; assay type: cell-based, human; details: regardless of the concentration used, 20 hours, five separate incubations (Figure 1D)
brain homogenates [3] = test: Cytochrome oxidase activity; assay type: in vivo; details: rat brain homogenate; intravenous 40 μg/100 g, 3.5 hours; three rats
Summary of the method: (§2)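 Male Wistar rats (250–300 g), three per group, given a single iv dose of NBD-peptide 40 μg/100 g or PBS vehicle. Zoletil anaesthesia, decapitation at 3.5 h. Tissue homogenised 1:5 w/v in mannitol/sucrose/Tris/EDTA/EGTA/1% BSA medium, pH 7.4. Diluted 1:2 with Lubrol, 30 min on ice. Cytochrome oxidase assayed polarographically (Clark electrode, 37°C), with 1 mM KCN control. Mean ± SE of three rats; triplicate runs.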

liver homogenates [4] = test: Cytochrome oxidase activity; assay type: in vivo; details: rat liver homogenate; intravenous 40 μg/100 g, 3.5 hours; three rats
Summary of the method: as §2

liver homogenates [5] = test: Mitochondrial respiration rate in liver homogenate after in vivo administration; details: rat liver homogenate; intravenous 40 μg/100 g, 3.5 hours; three rats
Summary of the method: (§3)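 Same iv dosing (40 μg/100 g, PBS vehicle, three rats, sampled at 3.5 h). Homogenate (300 μg protein) in 1 mL buffer: 80 mM KCl, 50 mM HEPES, 1 mM EGTA, 5 mM KH2PO4, 2 mM MgCl2, 1% BSA, pH 7.4. Added 4 μM rotenone and 5 mM succinate; basal without ADP, stimulated with 200 μM ADP; respiratory control ratio derived. Clark electrode at 37°C; 1 mM KCN added. Triplicate runs.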

U-87 MG cells [6] = test: Spectrofluorimetric analysis of internalized peptide, U-87 MG; assay type: cell-based, human; details: concentration not given
brain = test: Fluorescence histological analysis ex vivo, brain; assay type: in vivo; details: rat, single intravenous administration of gH625-NBD 40 μg/100 g body weight, 3.5 hours
Summary of the method: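 Male Wistar rats (250–300 g; n=3 per group) got one iv dose of NBD-labelled test peptide, 40 μg/100 g, or PBS vehicle. After 3.5 h: ip Zoletil anaesthesia, then decapitation. Sagittal 10 μm sections: Bouin's fixation 24 h, paraffin, 0.1% Sudan Black B in 70% ethanol 20 min, hemallum. Co-stained for SMI-71 endothelial marker, GFAP or tubulin III (citrate pH 6.0 unmasking), colocalization by nMDP. Outside/inside-vessel fluorescence ratio from ≥10 slices.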

brain homogenates [7] = test: Mitochondrial respiration rate in brain homogenate after in vivo administration; details: rat brain homogenate; intravenous 40 μg/100 g, 3.5 hours; three rats
Summary of the method: as §3

U-87 MG cells [8] = test: Cellular uptake by fluorescence microscopy, U-87 MG; assay type: cell-based, human; details: 1 or 5 μM (Figure 2: 5 μM), 2 hours, NBD fluorescence, fixed cells
Summary of the method: as §1

SH-SY5Y cells [9] = test: MTT assay for cell viability, SH-SY5Y; assay type: cell-based, human; details: for cell death induced: positive control, data not shown
Summary of the method: (§4)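 Seeded in 96-well plates: SH-SY5Y at 8,000/well, U-87 MG at 5,000/well. Exposed 20 h to test compound 0.5–15 μM or equal-volume PBS vehicle; H2O2 400 or 800 μM as positive control. MTT 0.5 mg/mL for 3 h at 37°C. Formazan dissolved in isopropanol with 0.1 M HCl; optical density at 590 nm. Mean ± SE of five separate incubations.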

SH-SY5Y cells [10] = test: Maximal oxidative capacity; assay type: cell-based, human; details: 0–15 μM, 20 hours, Clark-type oxygen electrode 37°C, five separate incubations (Figure 1C)
U-87 MG cells [11] = test: MTT assay for cell viability, U-87 MG; assay type: cell-based, human; details: for cell death induced: positive control, data not shown
Summary of the method: as §4

liver = test: Fluorescence histological analysis ex vivo, liver; assay type: in vivo; details: rat, single intravenous administration of gH625-NBD 40 μg/100 g body weight, 3.5 hours
Summary of the method: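 Male Wistar rats (250–300 g; n=3 per group) got one iv dose of NBD-labelled test peptide, 40 μg/100 g, or PBS vehicle. After 3.5 h: ip Zoletil anaesthesia, then decapitation. Liver dissected. Half was fixed in Bouin's fluid 24 h and paraffin-embedded. 7 μm sections treated with 0.1% Sudan Black B in 70% ethanol 20 min against autofluorescence, then hemallum-stained and imaged for green fluorescence.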

cells = details: NBD alone; cited from earlier work

With H-HGLASTLTRWAHYNALIRAFGGG-NH2 [gH625] the “cellular uptake by fluorescence microscopy” value (SH-SY5Y cells [1]) was “significant uptake”, the “colocalization with astrocytes surrounding the BBB (anti-GFAP, nMDP)” value (blood–brain barrier) was “little or no colocalization” and the “colocalization with the endothelial BBB (anti-BBB SMI-71, nMDP)” value (blood–brain barrier) was “More colocalization”. For the same molecule, the “effect on maximal oxidative capacity (cytochrome oxidase activity)” value (“effect on maximal oxidative capacity” for short) (U-87 MG cells [2]) was “ineffective”, the “effect on maximal oxidative capacity” value (brain homogenates [3]) was “not affected” and the “effect on maximal oxidative capacity” value (liver homogenates [4]) was “not affected”. For the same molecule, the “effect on mitochondrial respiration rate” value (liver homogenates [5]) was “does not influence”, the “administered peptide taken up” value (U-87 MG cells [6]) was “more than 90%” and the “distribution in brain (fluorescence histology)” value (brain) was “reaches the BBB and accumulates in the extensions of nerve cells”. For the same molecule, the “effect on respiratory control ratio” value (brain homogenates [7]) was “no changes”, the “cellular uptake by fluorescence microscopy” value (U-87 MG cells [8]) was “significant uptake” and the “effect on cell viability (MTT)” value (SH-SY5Y cells [9]; 0.5–15 μM, 20 hours, mean ± standard error of five separate incubations (Figure 1A)) was “no significant effect”. The “effect on maximal oxidative capacity” value (SH-SY5Y cells [10]) was “did not significantly affect”, the “effect on cell viability (MTT)” value (U-87 MG cells [11]; 0.5–15 μM, 20 hours, mean ± standard error of five separate incubations (Figure 1B)) was “no significant effect” and the “distribution in liver (fluorescence histology)” value (liver) was “partly taken up by Kupffer cells”.
For “7-nitrobenz-2-oxa-1,3-diazole-4-yl [NBD]”, the “penetration into the cells” value (cells) is given as “almost unable to penetrate”.
Molecule `OO` [H2O2] has a cell death induced (SH-SY5Y cells [9]; 400 μM) of 30%, a cell death induced (SH-SY5Y cells [9]; 800 μM) of 45% and a cell death induced (U-87 MG cells [11]; 400 μM) of 22%. The cell death induced (U-87 MG cells [11]; 800 μM) was 52%.
